Rows were chosen to be rich in hits. Some 2.3% of all compounds tested hit in one or more screens of this group.
TRPC4 agonist: activators of mouse TRPC4 channel, primary screen, Fluo4 calcium, HEK293 TRPC4beta/mu-opioid cells | Short transient receptor potential channel 4 (Mus musculus), Q9QUQ5 | Fluo4 calcium fluorescence; stronger effect = higher value | B-score at 10 µM | 0.49% of 310,000 active | AID 2237, 2010;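 active means B-score above 5 SD of library B-scores, and initial fluorescence ratio not above library mean plus 5 SD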;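 further: positive B-score marks a calcium rise read as TRPC4 activation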
Target sequence (Q9QUQ5 whole entry, looked up): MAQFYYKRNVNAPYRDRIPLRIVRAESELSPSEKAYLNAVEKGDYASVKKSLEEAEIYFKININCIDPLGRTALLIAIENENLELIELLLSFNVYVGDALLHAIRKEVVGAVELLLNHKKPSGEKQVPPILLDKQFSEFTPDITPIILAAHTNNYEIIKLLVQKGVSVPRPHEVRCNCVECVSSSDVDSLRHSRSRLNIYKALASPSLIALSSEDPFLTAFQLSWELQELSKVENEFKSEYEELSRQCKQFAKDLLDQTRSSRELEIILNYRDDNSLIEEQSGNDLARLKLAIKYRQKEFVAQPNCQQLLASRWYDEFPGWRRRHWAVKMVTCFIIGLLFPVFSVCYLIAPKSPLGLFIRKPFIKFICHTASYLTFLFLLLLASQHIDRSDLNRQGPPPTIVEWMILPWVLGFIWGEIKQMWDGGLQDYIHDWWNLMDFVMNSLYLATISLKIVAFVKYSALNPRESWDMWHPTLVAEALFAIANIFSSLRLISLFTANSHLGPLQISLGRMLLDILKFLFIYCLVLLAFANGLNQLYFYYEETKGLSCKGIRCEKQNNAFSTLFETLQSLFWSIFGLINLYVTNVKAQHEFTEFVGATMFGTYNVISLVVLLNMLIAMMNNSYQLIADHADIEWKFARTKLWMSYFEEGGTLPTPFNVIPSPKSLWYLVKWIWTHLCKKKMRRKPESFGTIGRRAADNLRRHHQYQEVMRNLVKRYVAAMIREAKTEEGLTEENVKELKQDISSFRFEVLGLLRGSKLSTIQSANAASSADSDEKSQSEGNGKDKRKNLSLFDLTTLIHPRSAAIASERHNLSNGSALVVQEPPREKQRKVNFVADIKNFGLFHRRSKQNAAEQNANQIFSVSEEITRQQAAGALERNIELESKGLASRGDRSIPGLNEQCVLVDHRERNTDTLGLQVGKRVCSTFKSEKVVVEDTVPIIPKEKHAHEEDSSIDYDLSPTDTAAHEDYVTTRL
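System: HEK293 cells stably co-expressing mouse TRPC4beta and mu-opioid receptor; Schedule: Fluo4 dye loading 45 min at room temperature, 110 s recording; Detection: Fluo4 fluorescence, kinetic; Evaluation: B-scored integrated calcium fluorescence ratio; Controls: buffer (low) and maximal DAMGO (high).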
TRPC6 inh: mouse TRPC6 channel inhibitors, primary screen, cell-based, HEK293, membrane potential dye | ACh-evoked depolarization; stronger effect = lower value | B-score at 10 µM | 1.1% of 310,000 active;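 active means B-score under library mean minus 3 SD, initial fluorescence not abnormally high, positive integrated signal ratio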;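 further: B-score derived from integrated fluorescence ratio over the kinetic read; more negative B-score means stronger inhibition of depolarization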
TRPC4 PAM: positive allosteric modulators of TRPC4, primary screen, cell-based, mouse TRPC4beta, HEK293 mu-opioid, Fluo-4 calcium; Short transient receptor potential channel 4 (Mus musculus), Q9QUQ5; DAMGO EC20, Fluo-4 Ca2+ flux; stronger effect = higher value; B-score at 10 µM; 0.42% of 310,000 active; AID 2227, 2009;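 active means B-score of calcium response area above 5 SD of library B-scores, with initial fluorescence ratio within 5 SD of library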
TRPC4 inh: inhibitors of mouse TRPC4 channel, primary screen, Fluo4 calcium, HEK293 TRPC4beta/mu-opioid cells; B-score at 10 µM; 0.39% of 300,000 active; DAMGO-evoked Fluo4 calcium flux; stronger effect = lower value; Short transient receptor potential channel 4 (Mus musculus), Q9QUQ5;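 active means B-score over 3 SD under the library average, no early fluorescence shift, positive overall ratio signal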
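Material: HEK293 cells with stable TRPC4beta plus mu-opioid receptor expression / Probe or stimulus: DAMGO in two steps, submaximal then maximal / Compound: single concentration per test compound / Technique: kinetic Fluo4 fluorescence imaging of calcium influx / Read-out: per-well B score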
TRPC6 activator: mouse TRPC6 channel activators, primary screen, cell-based, HEK293, membrane potential dye | B-score at 10 µM | HEK293-TRPC6 membrane potential dye fluorescence; stronger effect = higher value | 0.13% of 310,000 active | AID 2550, 2010;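 active means B-score of the integrated fluorescence ratio above library mean plus 3 SD, and starting fluorescence ratio within library mean plus 5 SD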;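 further: higher score means more depolarization so channel activation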
Numbers stand for hits; n = inactive.

SMILES | TRPC4 agonist | TRPC6 inh | TRPC4 PAM | TRPC4 inh | TRPC6 activator
C=CCn1c(SCc2n[nH]c(=S)n2-c2ccccc2)nnc1-c1ccccc1 | n | n | 11 | n | n
CC(OC(=O)c1cccc(-n2cnnn2)c1)C(=O)Nc1ccc(F)cc1Cl (configuration not stated) | n | n | n | n | n
CCOc1ccc2c(c1)c1nnc(SCC(=O)NC3CC3)nc1n2C | n | n | n | n | n
Cc1ccc(-n2cc(CNCCc3cscn3)c(-c3ccc(F)cc3)n2)cc1 | 130 | n | n | n | n
c1ccc2c(N3CCCCC3)nc(N3CCCC3)nc2c1 | n | n | n | n | n
CCOc1ccccc1NC(=O)CN(c1ccc(OC)cc1)S(=O)(=O)c1c(C)[nH]c(=O)[nH]c1=O | n | n | 20 | n | n
COc1c(C)cc(C(=O)C2CCCN(Cc3cccc4nccnc34)C2)cc1C (configuration not stated) | 110 | n | n | n | n
CC(=O)c1cccc(OCc2cc(C(=O)NCCC3=CCCCC3)no2)c1 | n | n | n | n | n
CCN(CC)S(=O)(=O)c1ccc(NC(=O)C(C)N(c2ccc(OC)cc2)S(C)(=O)=O)cc1 (configuration not stated) | n | n | n | n | n
CN(CCc1ccccn1)C(=O)CC1C(=O)NCCN1Cc1cccc(F)c1 (configuration not stated) | 186 | n | n | n | n
CC(OC(=O)c1cccs1)C(=O)NCC1CCCO1 (configuration not stated) | n | n | n | n | n
COc1ccc(CSC2=NCCN2)cc1Br | n | n | n | n | n
CCCCOc1ccc(CSCCN=C(N)N)cc1 | n | n | n | -6 | n
NNC(=O)CS(=O)(=O)c1ccc(Cl)cc1 | n | n | n | n | n
CC(C)(C)NC(=O)CN(Cc1ccccc1)S(=O)(=O)c1ccccc1 | n | n | n | n | n
CC1(c2ccccc2)CC(C)(C)N(C(=O)C2CCCO2)c2ccccc21 (configuration not stated) | n | n | n | -7 | n
CCOC(=O)C1C(=O)C=C(c2ccc(C)cc2)CC1c1cccc([N+](=O)[O-])c1 (configuration not stated) | n | n | 24 | n | n
COc1cccc(N(C(=O)c2snc(C(N)=O)c2N)C(C(=O)NCC2CCCO2)c2ccc3ncccc3c2)c1 (configuration not stated) | n | n | n | -6 | n
CC(=O)c1ccc(N2CCN(CC(O)COC(c3ccccc3)c3ccccc3C)CC2)cc1 (configuration not stated) | n | n | 12 | n | n
CCOC(=O)c1c(NC(=O)CCNCc2ccco2)sc2c1CCC2 | n | n | 11 | n | n
O=C(NCCN1CCCCC1)c1cc(COc2c(F)cccc2F)on1 | n | n | n | n | n
COc1ccc(C(=O)C2CCCN(C3Cc4ccccc4C3)C2)cc1OC (configuration not stated) | 87 | n | n | n | n
Cc1ccc(OCCn2c(C)nc3ccccc32)cc1 | n | n | n | -6 | n
N=c1c2c(n(Cc3ccc(Cl)cc3)c3c1CCC3)CCC2 | n | n | n | -7 | n
CCc1ccc2[nH]c(=O)c(CN(Cc3nnnn3C3CCCC3)C3CCCCC3)cc2c1 | n | n | 10 | n | n
SMILES | TRPC4 agonist | TRPC6 inh | TRPC4 PAM | TRPC4 inh | TRPC6 activator
Cc1ccc(C)c(N2CCN(CCCNC(=O)Cn3c(=O)c4cccn4c4cccnc43)CC2)c1 | n | n | n | -5 | n
Cn1c(-c2ccc(F)cc2)cnc1NCc1ccc(F)cc1F | n | n | n | -6 | n
O=C(O)c1ccccc1NC(=S)NC(=O)c1sc2ccccc2c1Cl | n | n | n | n | n
COCc1ccc(C(=O)N2CCCC(C(=O)c3ccc(SC)cc3)C2)s1 (configuration not stated) | n | n | n | n | n
O=c1c2ccccc2nnn1CSc1nnc(-c2cccnc2)n1-c1ccccc1F | n | n | n | n | n
CCn1ccnc1CN1CCC(n2nccc2NC(=O)c2ccccc2OC)CC1 | n | n | n | n | n
CN1CCN(c2ccc(CNS(=O)(=O)c3ccsc3)cc2)CC1 | n | n | 22 | n | n
CCOC(=O)c1cn2nc(SCc3ccccc3)nc2nc1C | n | n | n | n | n
COc1ccc(-c2ccc(CNCc3ccccn3)o2)cc1Cl | n | n | n | -8 | n
CCOC(=O)c1c(NC(=O)C2CCCCC2C(=O)O)sc2c1CCCCC2 (configuration not stated) | n | n | n | -7 | n
CCN(C(=O)N1CCOCC1)c1ccccc1C | n | n | n | n | n
CN(C)C(CNC(=O)CCc1nc2ccccc2s1)c1ccccc1 (configuration not stated) | n | n | n | -7 | n
NS(=O)(=O)c1ccc(CCNC(=O)COC(=O)CCSc2ccc(Cl)cc2)cc1 | n | n | n | n | n
CCOc1cc(/C=C(\C#N)C(=O)Nc2cccc(C(=O)O)c2)cc(Br)c1OC(=O)c1ccc(OC)cc1 | n | n | 22 | n | n
CC(NC(=O)CC1CCCCC1)c1ccccc1 (configuration not stated) | n | n | n | n | n
Cc1ccc2[nH]c(=O)c(CN(CCCN(C)C)C(=S)NCCc3ccccc3)cc2c1 | n | n | n | n | n
Clc1ccc(OCCNCCc2ccccc2)cc1 | 98 | n | n | n | n
CCn1c(N2CCN(CC(=O)Nc3cccc(C)c3C)CC2)nc2ccccc21 | 147 | n | n | n | n
CC(=O)OC1C([N+]2(C)CCCCC2)C[C@H]2C3CC[C@H]4C[C@H](OC(C)=O)C([N+]5(C)CCCCC5)CC4(C)[C@H]3CCC12C (some centres not stated) | n | n | n | n | n
CCN1CCN(C(=O)Cn2nc(-c3ccc(Cl)cc3)ccc2=O)CC1 | n | n | n | n | n
O=C1c2ccccc2C2(c3cc(C(F)(F)F)cc(C(F)(F)F)c3)NCCN12 (configuration not stated) | n | n | n | -6 | n
Cc1[nH]n(-c2ccccc2)c(=O)c1N=Nc1ccc2c(c1)OCCO2 | n | n | n | n | n
Cc1csc2c(N3CCN(C(=O)Nc4ccccc4)CC3)ncnc12 | 185 | n | n | n | n
Cc1cccc(NC(=O)CSc2nnc(C)c(C)n2)c1 | n | n | n | n | n
COc1cccc(NC(=O)CCC(=O)N2CC(C)Oc3ccc(C)cc32)c1 (configuration not stated) | n | n | n | -7 | n
O=C(NCC(c1ccco1)N1CCCC1)c1ccccc1F (configuration not stated) | n | n | n | n | n
CCS(=O)(=O)c1nc(S(=O)(=O)c2ccc(C)cc2)c(N2CC(C)OC(C)C2)s1 (configuration not stated) | n | n | n | n | n

Bioassay records deposited in PubChem by Johns Hopkins Ion Channel Center.
